Assay results of several laboratories.
Compare with care: the assays were run in different laboratories.
Organism: Plasmodium falciparum
Read-out: parasite growth

COc1cc2[nH]c(C)c(-c3ccc(Oc4ccc(OC(F)(F)F)cc4)cc3)c(=O)c2cc1Cl  EC50 (SYBR Green; D6; 72 h; blood stage): 0.9 nM
C[C@@H]1C[C@@H]([C@H](O)CC2CC(=O)NC(=O)C2)C(=O)[C@@H](C)C1  EC50 (SYBR Green; 3D7; blood stage): 200 nM
C[C@H]1[C@@H](O)O[C@@H]2O[C@@]3(C)CC[C@H]4[C@H](C)CC[C@@H]1[C@@]24OO3  EC50 (SYBR Green; 3D7): 3.56 nM
CN1CCCN(S(=O)(=O)c2ccc(-c3ccc4ncnc(Nc5ccc(OCc6cccc(F)c6)c(Cl)c5)c4c3)cc2)CC1  EC50 (SYBR Green; W2; drug-resistant strain, blood stage): 52 nM
Cc1noc(-c2cccs2)c1C(=O)NCCc1cccc(Cl)c1  EC50 (SYBR Green; 3D7): 313 nM
Fc1cccc(COc2ccc(Nc3ncnc4ccc(-c5cccc(N6CCOCC6)c5)cc34)cc2Cl)c1  EC50 (SYBR Green; W2; drug-resistant strain, blood stage): 680 nM
CCN(CC)CCCC(C)Nc1ccnc2cc(Cl)ccc12 (centres unmarked)  EC50 (SYBR Green; TM90; 72 h; drug-resistant strain, blood stage): 89 nM
Cc1cc(NC2Cc3cc(F)c(F)cc3C2)n2nc(C(C)(F)F)nc2n1  EC50 (DD2; drug-resistant strain, blood stage): 43 nM
O=C1C(O)=C([C@H]2CC[C@H](c3ccc(Cl)cc3)CC2)C(=O)c2ccccc21  EC50 (SYBR Green; D6; 72 h; blood stage): < 0.25 nM
Cc1cc(Nc2ccc(Cl)c(Cl)c2)n2nc(C)nc2n1  EC50 (SYBR Green; 3D7): 106 nM
Cc1cc(N[C@H]2CCc3ccc(Cl)cc3C2)n2nc(C(C)(F)F)nc2n1  EC50 (K1; drug-resistant strain, blood stage): 1.7 nM
